From PubChem BioAssay AID624401 (The Scripps Research Institute Molecular Screening Center, 2012)
The source made the active and inactive calls.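 Rule for the calls: active = activation of 20% or more; inactive = activation below 20%, including negative responses.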

Target: Aryl hydrocarbon receptor (Homo sapiens) (UniProt P35869)
Experiment: AhR reporter activation, late-stage follow-up, counter-screen for AHR activator project, luminescence, HG2L7.5c1 cells, set 2 (AID 624401)
Conditions: HG2L7.5c1 HepG2 DRE-luciferase reporter, 24 h; for activation: at 10 µM, stronger effect = higher value
How it was run: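 material = HG2L7.5c1 cells, HepG2 stably expressing DRE-driven firefly luciferase reporter | schedule = compound exposure of cells for 24 h at 37 °C | detection = lysate luminescence | read-out basis = percent activation relative to maximal TCDD-induced signal, EC50 by four-parameter Hill fit | controls = maximal TCDD induction as high control | replicates = triplicate wells per compound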

Sequence of Aryl hydrocarbon receptor (Homo sapiens) (P35869 whole entry, looked up): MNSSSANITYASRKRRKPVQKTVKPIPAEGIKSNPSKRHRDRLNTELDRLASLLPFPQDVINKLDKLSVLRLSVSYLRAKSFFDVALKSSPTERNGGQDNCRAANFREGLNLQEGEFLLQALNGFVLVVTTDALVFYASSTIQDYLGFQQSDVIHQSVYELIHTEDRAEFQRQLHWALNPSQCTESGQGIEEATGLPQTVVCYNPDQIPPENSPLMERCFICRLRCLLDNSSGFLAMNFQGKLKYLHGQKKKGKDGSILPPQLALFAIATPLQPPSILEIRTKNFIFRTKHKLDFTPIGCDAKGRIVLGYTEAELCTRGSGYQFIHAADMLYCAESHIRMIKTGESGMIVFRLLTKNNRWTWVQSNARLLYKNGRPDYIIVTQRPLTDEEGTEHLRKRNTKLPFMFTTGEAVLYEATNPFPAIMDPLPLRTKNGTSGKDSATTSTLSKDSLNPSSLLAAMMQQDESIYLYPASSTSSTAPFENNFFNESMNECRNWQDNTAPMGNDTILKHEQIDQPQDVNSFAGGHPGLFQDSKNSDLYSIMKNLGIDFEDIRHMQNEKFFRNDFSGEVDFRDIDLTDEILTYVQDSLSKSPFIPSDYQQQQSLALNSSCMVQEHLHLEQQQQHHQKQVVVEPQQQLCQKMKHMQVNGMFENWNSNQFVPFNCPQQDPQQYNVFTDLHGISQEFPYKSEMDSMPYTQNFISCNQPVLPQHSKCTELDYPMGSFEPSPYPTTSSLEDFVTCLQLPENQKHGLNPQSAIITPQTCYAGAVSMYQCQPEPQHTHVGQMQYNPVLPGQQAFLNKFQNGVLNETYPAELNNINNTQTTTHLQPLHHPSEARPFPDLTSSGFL

Row | SMILES | EC50 [nM] | activation
1 | Cc1ccc(NC(=O)c2ccc(C(=O)Nc3ccc(C)cc3C)nc2)c(C)c1 | – | inactive
2 | COc1ccc(Nc2cc(Cl)nc(N)n2)cc1OC | – | inactive
3 | Cc1cccc(NC(=O)c2cc(-c3ccc(C)cc3O)n[nH]2)c1 | – | inactive
4 | Nc1nc(Cl)cc(Nc2ccccc2F)n1 | – | inactive
5 | COc1ccc(Cl)cc1NC(=O)c1ccc(C(=O)Nc2cc(Cl)ccc2OC)nc1 | – | inactive
6 | Cc1ccnc(NC(=O)CSc2nc3ccccc3s2)c1 | – | inactive
7 | COc1ccc(Nc2cc(Cl)nc(N)n2)cc1 | – | inactive
8 | Cc1cccc(C)c1NC(=O)c1ccc(C(=O)Nc2c(C)cccc2C)nc1 | – | inactive
9 | CCOC(=O)c1c(C)nn(-c2cc(Cl)ccc2Cl)c1C | – | inactive
10 | COc1ccc(-c2cc(-c3ccc(C)cc3O)[nH]n2)cc1 | – | 15.6%
11 | Cc1cc(Nc2ccc(F)cc2)nc(N)n1 | – | inactive
12 | O=C(CSc1nc2ccccc2s1)Nc1ccccn1 | – | 18.9%
13 | O=C(CSc1nc2ccccc2s1)Nc1ccc(Cl)cn1 | – | inactive
14 | CN(Cc1cc(-c2cccs2)n[nH]1)Cc1coc2ccccc2c1=O | – | inactive

Next, values leading:

Row | EC50 [nM] | activation | SMILES
15 | 4000 | – | Cc1ccc(-c2cc(-c3ccc(Cl)cc3)n[nH]2)c(O)c1
16 | – | 25.2% | Nc1nc(Cl)cc(Nc2ccc(Oc3ccccc3)cc2)n1
17 | – | inactive | COc1ccc(O)c(-c2cc(-c3cccs3)[nH]n2)c1
18 | – | 32% | Cc1ccc(O)c(-c2cc(-c3ccccc3Cl)[nH]n2)c1
19 | – | 48.4% | CCOc1ccccc1NC(=O)c1ccc(C(=O)Nc2ccccc2OCC)nc1
20 | – | inactive | O=C(CSc1nc(-c2ccc(F)cc2)cs1)Nc1ccccn1
21 | – | inactive | COc1ccc(NC(=O)c2ccc(C(=O)Nc3ccc(OC)cc3OC)nc2)c(OC)c1
22 | – | inactive | Cc1csc(SCC(=O)Nc2ccccn2)n1
23 | – | inactive | Cc1cc(Br)cc(C)c1Nc1ccnc(Nc2ccc(C#N)cc2)n1
24 | 250 | – | Cc1ccc(-c2cc(-c3ccc(F)cc3)n[nH]2)c(O)c1
25 | 650 | – | Cc1ccc(-c2cc(-c3cccc(F)c3)n[nH]2)c(O)c1
